ChEMBL document CHEMBL3875206, “Design, synthesis and biological evaluation of 4'-aminochalcone-rivastigmine hybrids as multifunctional agents for the treatment of Alzheimer's disease” (Bioorg Med Chem, 2017)
pIC50: −log10 of the molar value.

Legend:
[1] = biological target: T1, Amine oxidase [flavin-containing] B (Homo sapiens, UniProt P27338); assay: Inhibition of recombinant human MAO-B expressed in baculovirus infected High 5 insect cells using kynuramine as substrate incubated for 30 mins by spectrofluorometric method; format: cell-based
T1 sequence (P27338 whole entry): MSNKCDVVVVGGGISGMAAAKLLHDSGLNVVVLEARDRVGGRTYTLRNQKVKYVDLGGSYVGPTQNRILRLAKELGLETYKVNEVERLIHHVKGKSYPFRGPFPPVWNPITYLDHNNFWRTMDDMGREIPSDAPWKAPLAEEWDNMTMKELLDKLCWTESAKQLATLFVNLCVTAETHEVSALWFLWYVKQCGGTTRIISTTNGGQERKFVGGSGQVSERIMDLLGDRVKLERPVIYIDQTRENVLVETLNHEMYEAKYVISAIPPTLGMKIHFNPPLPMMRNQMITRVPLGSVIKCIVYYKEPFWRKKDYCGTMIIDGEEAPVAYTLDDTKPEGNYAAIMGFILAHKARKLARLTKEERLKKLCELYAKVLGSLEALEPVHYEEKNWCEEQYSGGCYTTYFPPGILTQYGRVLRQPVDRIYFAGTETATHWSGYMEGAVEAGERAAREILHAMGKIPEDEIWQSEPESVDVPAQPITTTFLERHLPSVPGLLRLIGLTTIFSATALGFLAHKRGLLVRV

Acetylcholinesterase = Acetylcholinesterase (Electrophorus electricus, UniProt O42275); assay: Inhibition of electric eel AChE using acetylthiocholine iodide as substrate incubated for 15 mins by Ellman's method
How it was run: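 Ellman spectrophotometric assay: electric eel AChE 0.05 U/mL final, acetylthiocholine iodide 1 mmol/L, phosphate buffer pH 8.0, range of compound concentrations.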

[2] = Antioxidant activity assessed as trolox equivalents of AAPH radical scavenging activity at 5 uM preincubated for 15 mins followed by AAPH addition measured every 60 sec for 90 mins by ORAC-FL assay; format: functional
How it was run: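 Peroxyl radicals generated by AAPH (12 mM final) at 37 °C in phosphate buffer pH 7.4 with fluorescein (150 nM final). Sample and fluorescein were preincubated 15 min before AAPH addition. Fluorescence (ex 485/em 535 nm) was read every 60 s for 90 min.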

[3] = Inhibition of rat serum BuChE at 50 uM using butyrylthiocholine iodide as substrate incubated for 15 mins by Ellman's method relative to control; settings: 0.25 h
How it was run: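 Ellman method with 25% rat serum as BuChE source, butyrylthiocholine iodide 1 mmol/L, phosphate buffer pH 7.4, absorbance at 405 nm. Compounds tested at 50 µM. […] Triplicate wells.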

Homo sapiens = species on record: Homo sapiens; assay: Selectivity index, ratio of IC50 for recombinant human MAO-A expressed in baculovirus infected High 5 insect cells to IC50 for recombinant human MAO-B expressed in baculovirus infected High 5 insect cells
How it was run: (§1)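 Recombinant human MAO-A or MAO-B (7.5 µg/mL) with kynuramine substrate in 100 mM potassium phosphate pH 7.4 (KCl-isotonic), <4% DMSO, 30 min at 37 °C. Stopped with 2 N NaOH. Single-point inhibition at 10 µM. IC50 from six-concentration sigmoidal curves, triplicate. SI = IC50(MAO-A)/IC50(MAO-B).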

[4] = Inhibition of Cu2+-mediated aggregation of amyloid beta (1-42) (unknown origin) at 25 uM after 24 hrs by thioflavin T fluorescence-based fluorimetric method relative to control; format: functional
How it was run: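 HFIP-pretreated Aβ1-42 (25 µM) was incubated with Cu2+ (25 µM), with or without compound (25 µM final), in 20 mM HEPES/150 mM NaCl pH 6.6 at 37 °C for 24 h. 5 µM ThT in 50 mM glycine-NaOH pH 8.5 was then added. Fluorescence was read at ex 446/em 490 nm. Percent inhibition was taken versus no-inhibitor control after background subtraction, in triplicate.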

[5] = biological target: Amyloid-beta precursor protein (Homo sapiens) (UniProt P05067); assay: Inhibition of self-induced aggregation of amyloid beta (1-42) (unknown origin) at 25 uM after 24 hrs by thioflavin T fluorescence-based fluorimetric method relative to control
How it was run: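 Aβ1-42 was pretreated in HFIP, dried and stocked in DMSO. Aβ1-42 (25 µM final) was incubated with compound (25 µM final) in 50 mM phosphate buffer pH 7.4 at 37 °C for 24 h. 5 µM ThT in 50 mM glycine-NaOH pH 8.5 was then added. Fluorescence was read at ex 446/em 490 nm. Inhibition = (1−IFi/IFc)×100 after background subtraction, in triplicate.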

[6] = biological target: T2, Amine oxidase [flavin-containing] A (Homo sapiens, UniProt P21397); assay: Inhibition of recombinant human MAO-A expressed in baculovirus infected High 5 insect cells at 10 uM using kynuramine as substrate incubated for 30 mins by spectrofluorometric method relative to control; settings: 0.5 h
T2 sequence (P21397 whole entry): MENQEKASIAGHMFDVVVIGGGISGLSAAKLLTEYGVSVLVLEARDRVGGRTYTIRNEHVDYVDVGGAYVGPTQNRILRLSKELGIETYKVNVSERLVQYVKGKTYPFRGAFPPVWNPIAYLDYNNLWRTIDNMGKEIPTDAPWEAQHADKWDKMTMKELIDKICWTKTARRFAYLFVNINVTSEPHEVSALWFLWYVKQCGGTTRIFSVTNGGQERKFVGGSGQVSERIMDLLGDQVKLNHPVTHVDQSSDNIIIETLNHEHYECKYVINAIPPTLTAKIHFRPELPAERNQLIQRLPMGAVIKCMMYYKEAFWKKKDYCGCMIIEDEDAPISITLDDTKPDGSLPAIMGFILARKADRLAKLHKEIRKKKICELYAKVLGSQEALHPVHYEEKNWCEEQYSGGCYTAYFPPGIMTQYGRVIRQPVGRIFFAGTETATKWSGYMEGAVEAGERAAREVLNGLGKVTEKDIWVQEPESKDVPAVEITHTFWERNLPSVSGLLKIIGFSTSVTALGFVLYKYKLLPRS
How it was run: as §1, with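 “NaOH. 4-Hydroxyquinoline was measured fluorometrically (ex 310/em 400 nm) against a calibration curve.” for “NaOH.”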

[7] = biological target: T1, Amine oxidase [flavin-containing] B; assay: Inhibition of recombinant human MAO-B expressed in baculovirus infected High 5 insect cells 10 uM using kynuramine as substrate incubated for 30 mins by spectrofluorometric method relative to control; settings: 0.5 h
How it was run: as §1, with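 “NaOH. 4-Hydroxyquinoline was measured fluorometrically (ex 310/em 400 nm) against a calibration curve.” for “NaOH.”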

[8] = biological target: T2, Amine oxidase [flavin-containing] A; assay: Inhibition of recombinant human MAO-A expressed in baculovirus infected High 5 insect cells using kynuramine as substrate incubated for 30 mins by spectrofluorometric method
[9] = Inhibition of rat serum BuChE using butyrylthiocholine iodide as substrate incubated for 15 mins by Ellman's method
How it was run: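 Rat serum BuChE (25% serum) by Ellman method, butyrylthiocholine iodide 1 mmol/L, phosphate buffer pH 7.4, read at 405 nm. Compound concentrations varied, each in triplicate.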

Chain of Amyloid-beta precursor protein (Homo sapiens) (P05067 whole entry): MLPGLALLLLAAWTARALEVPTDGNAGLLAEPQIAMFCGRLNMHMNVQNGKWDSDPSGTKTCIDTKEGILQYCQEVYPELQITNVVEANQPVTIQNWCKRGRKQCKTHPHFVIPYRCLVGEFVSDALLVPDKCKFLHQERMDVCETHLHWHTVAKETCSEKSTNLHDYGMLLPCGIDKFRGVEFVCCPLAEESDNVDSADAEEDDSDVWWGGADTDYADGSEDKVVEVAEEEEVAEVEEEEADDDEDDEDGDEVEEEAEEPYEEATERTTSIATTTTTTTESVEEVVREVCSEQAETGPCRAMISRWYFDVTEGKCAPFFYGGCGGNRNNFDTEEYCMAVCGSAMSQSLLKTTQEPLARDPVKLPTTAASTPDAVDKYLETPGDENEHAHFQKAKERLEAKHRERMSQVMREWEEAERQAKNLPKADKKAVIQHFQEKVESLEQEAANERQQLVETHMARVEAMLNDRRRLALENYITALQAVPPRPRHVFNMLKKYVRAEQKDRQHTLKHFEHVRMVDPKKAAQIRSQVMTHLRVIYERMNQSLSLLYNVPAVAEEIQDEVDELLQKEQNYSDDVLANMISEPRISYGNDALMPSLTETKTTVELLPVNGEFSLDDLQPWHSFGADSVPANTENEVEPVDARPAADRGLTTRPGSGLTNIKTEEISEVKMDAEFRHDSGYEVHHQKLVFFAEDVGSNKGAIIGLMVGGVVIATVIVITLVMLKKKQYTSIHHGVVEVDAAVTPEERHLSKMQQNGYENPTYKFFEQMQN
Chain of Acetylcholinesterase (O42275 whole entry): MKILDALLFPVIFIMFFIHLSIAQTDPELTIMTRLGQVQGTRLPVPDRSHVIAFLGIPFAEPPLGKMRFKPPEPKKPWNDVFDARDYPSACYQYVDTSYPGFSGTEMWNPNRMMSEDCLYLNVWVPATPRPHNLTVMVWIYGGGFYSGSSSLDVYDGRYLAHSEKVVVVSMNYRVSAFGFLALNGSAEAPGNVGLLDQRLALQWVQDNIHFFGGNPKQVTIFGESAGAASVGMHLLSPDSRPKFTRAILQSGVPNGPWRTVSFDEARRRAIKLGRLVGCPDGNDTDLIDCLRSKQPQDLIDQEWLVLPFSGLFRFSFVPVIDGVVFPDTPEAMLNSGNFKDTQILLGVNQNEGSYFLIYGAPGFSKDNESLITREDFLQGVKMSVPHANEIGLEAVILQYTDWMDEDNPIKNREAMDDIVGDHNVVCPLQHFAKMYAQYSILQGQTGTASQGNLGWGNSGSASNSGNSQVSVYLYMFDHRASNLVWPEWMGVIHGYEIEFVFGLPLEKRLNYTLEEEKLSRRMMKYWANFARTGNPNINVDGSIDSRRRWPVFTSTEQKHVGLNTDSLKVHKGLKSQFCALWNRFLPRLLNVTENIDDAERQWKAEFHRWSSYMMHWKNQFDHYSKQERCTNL

Row | Compound | pIC50 [1] | pIC50 (Acetylcholinesterase) | Activity [2] [µMequiv/µM] | inhibition (INH) [3] [%] | Ratio IC50 (Homo sapiens) | inhibition [4] [%] | inhibition [5] [%] | inhibition at 10 µM [6] [%] | inhibition at 10 µM [7] [%] | pIC50 [8] | pIC50 [9]
1 | CCN(C)C(=O)Oc1ccc(C(=O)/C=C/c2ccc(N(C)C)cc2)c(O)c1 | 5.68 | 4.84 | 3.14 | < 10 | > 4.76 | 88 | 98 | 25.9 | – | – | –
2 | CCN(CC)C(=O)Oc1ccc(C(=O)/C=C/c2ccc(N(C)C)cc2)c(O)c1 | 5.46 | 4.76 | 2.2 | < 10 | – | 49 | 76.7 | 24.4 | – | – | –
3 | CN1CCN(C(=O)Oc2ccc(C(=O)/C=C/c3ccc(N(C)C)cc3)c(O)c2)CC1 | – | 4.92 | 2.08 | < 10 | – | 75.5 | 87.9 | 49.5 | 25.1 | – | –
4 | CN(C)c1ccc(/C=C/C(=O)c2ccc(OC(=O)N3CCOCC3)cc2OC(=O)N2CCOCC2)cc1 | – | 4.24 | 1.85 | < 10 | – | 41.4 | 33.3 | 15 | 40.2 | – | –
5 | CN(C)c1ccc(/C=C/C(=O)c2ccc(OC(=O)N3CCCCC3)cc2O)cc1 | – | 5.16 | 2.51 | < 10 | – | 73.9 | 70.2 | 27.8 | 31.1 | – | –
6 | O=C(/C=C/c1ccc(N2CCCCC2)cc1)c1ccc(OC(=O)N2CCCC2)cc1O | 6.11 | 4.97 | 1.2 | < 10 | – | 59.8 | 57.2 | 19.6 | – | – | –
7 | CN(C)C(=O)Oc1ccc(C(=O)/C=C/c2ccc(N(C)C)cc2)c(OC(=O)N(C)C)c1 | – | < 4.00 | 2.16 | < 10 | – | 56.2 | 34.7 | 34.6 | 5.1 | – | –
8 | O=C(/C=C/c1ccc(N2CCCC2)cc1)c1ccc(OC(=O)N2CCCC2)cc1O | 6.15 | 4.85 | 0.35 | < 10 | – | 48.9 | 44.4 | 15.2 | – | – | –
9 | CN(C)c1ccc(/C=C/C(=O)c2ccc(OC(=O)N3CCCC3)cc2OC(=O)N2CCCC2)cc1 | – | 4.52 | 2.45 | < 10 | – | 26.3 | 48 | 25.2 | 34.6 | – | –
10 | CCN1CCN(C(=O)Oc2ccc(C(=O)/C=C/c3ccc(N(C)C)cc3)c(O)c2)CC1 | – | 5.06 | 2.54 | < 10 | – | 89.2 | 83.2 | 42.5 | 30 | – | –
11 | O=C(/C=C/c1ccc(N2CCOCC2)cc1)c1ccc(OC(=O)N2CCCC2)cc1O | 6.15 | 4.20 | 0.51 | < 10 | > 14.1 | 48.9 | 44.4 | 15.2 | – | – | –
12 | CN(C)C(=O)Oc1ccc(C(=O)/C=C/c2ccc(N(C)C)cc2)c(O)c1 | 5.61 | 4.49 | 2.62 | < 10 | 4.11 | 77.9 | 90.8 | – | – | 4.99 | –
13 | COc1cc(/C=C/C(=O)CC(=O)/C=C/c2ccc(O)c(OC)c2)ccc1O | – | – | – | – | – | 67.2 | – | – | – | – | –
14 | CCN(C)C(=O)Oc1cccc([C@H](C)N(C)C)c1 [RIVASTIGMINE] | – | – | – | – | – | – | – | – | – | – | 5.54
15 | CN(C)c1ccc(/C=C/C(=O)c2ccc(OC(=O)N3CCOCC3)cc2O)cc1 | – | 5.10 | 2.04 | < 10 | – | 79.7 | 83.6 | 34.6 | 42.3 | – | –
16 | CN(C)c1ccc(/C=C/C(=O)c2ccc(OC(=O)N3CCCCC3)cc2OC(=O)N2CCCCC2)cc1 | – | 4.49 | 2.41 | < 10 | – | 23.8 | 38 | 17 | 30.1 | – | –
17 | CN(C)c1ccc(/C=C/C(=O)c2ccc(O)cc2O)cc1 | 6.51 | 4.11 | 2 | < 10 | 13.4 | 60.1 | 77.7 | – | – | 5.39 | –
18 | CN(C)c1ccc(/C=C/C(=O)c2ccc(OC(=O)N3CCN(Cc4ccccc4)CC3)cc2O)cc1 | – | 4.67 | 3.51 | < 10 | – | 94.2 | 89.4 | 42.1 | 41.6 | – | –
19 | CCN(CC)c1ccc(/C=C/C(=O)c2ccc(OC(=O)N3CCCC3)cc2O)cc1 | 5.17 | 4.93 | 1.02 | < 10 | – | 67.1 | 67.8 | 21 | – | – | –
